According to ChEMBL document CHEMBL4513216, “Probing the Open Global Health Chemical Diversity Library for Multistage-Active Starting Points for Next-Generation Antimalarials” (ACS Infect Dis, 2020):

assay: Toxicity liver stage against HepG2, at 10uM; type: cell-based; parameters: test concentration 10 uM, cell line HepG2-A16-CD81EGFP; conditions: human, HepG2-A16-CD81EGFP cells; read-out: INHIBITION
Outline: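 Uninfected HepG2-A16-CD81EGFP cells, 3 × 10^3 per well, 1536-well, plated on prespotted compound at 10 μM final, parasite-free screening media added to match infected plates; puromycin 10 μM positive, DMSO 0.5% negative; run in parallel with 48 h PbLuc assay at 37 °C, 5% CO2; viability by CellTiter-Glo luminescence, normalized to controls.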

In order of falling cytotoxicity at 10 µM:
1. Cc1nonc1CN(C)CC1(O)CCCN(CCC2CCCCC2)C1=O (stereo not drawn)  49.4%
2. CCOC(=O)c1sc(NC(=O)CN(C)S(C)(=O)=O)c(C#N)c1C  16.6%
3. Fc1cccnc1N1CCC(NCc2cccc3cn[nH]c23)C1 (stereo not drawn)  13.6%
4. CC(C)(C)c1cc(=O)n2c(n1)SCC(C(=O)NCc1cccs1)C2 (stereo not drawn)  12.9%
5. O=C(O)COc1ccc(CN2CCCC(CCc3ccccc3)C2)cc1 (stereo not drawn)  12.1%
6. COc1cc(OC)cc(C(=O)NCC(c2cccn2C)N2CCCC2)c1 (stereo not drawn)  11.2%
7. Cc1ccc2c(n1)N(Cc1csc(C)n1)CCN(C1CCOC1)C2 (stereo not drawn)  9.28%
8. O=C(c1sccc1-n1cnnn1)N1CCC2(CCCCC2)CC1  9.09%
9. CCOC(=O)NCCNC(=O)c1cc(Br)cn1C(C)C  9.08%
10. COc1ccc(CCNC(=O)Cn2ncc3c2c(C)nn3C)cc1  8.93%
11. NC(=O)c1csc(N2CCCC(c3n[nH]c(=O)n3-c3ccccc3)C2)n1 (stereo not drawn)  8.84%
12. COCCO[C@H]1CCN(C(=O)c2cc(C)on2)[C@H]1Cc1ccccc1  8.22%
13. O=C(NC1CCS(=O)(=O)C1)c1sccc1-c1ccc(F)cc1 (stereo not drawn)  8.14%
14. CS(=O)(=O)N1CCCC12CCN(Cc1nccs1)CC2  8.1%
15. Cc1oc(-c2ccsc2)nc1CN1CC[C@@H]2CCCC[C@H]2C1  7.16%
16. CC(=O)c1cn(CCC(=O)NCCC(=O)O)c2ccccc12  7.13%
17. COc1ccc(Cn2cc(C(=O)N(C)CCN(C)C)nn2)cc1  7.13%
18. CC(C)CC1SCC(=O)Nc2c1cnn2-c1ccc(F)cc1 (stereo not drawn)  6.82%
19. Cc1cccc(CN2CCc3onc(CO)c3C2)n1  6.81%
20. COCCN(Cc1ccoc1)C(=O)c1ccccc1OC  6.28%
21. O=C(Cn1cnc2sccc2c1=O)NCCCc1nnc2ccccn12  5.84%
22. COCCCN1C(=O)CC[C@H]2CN(c3cnc4ccccc4n3)CC[C@H]21  5.77%
23. Cc1ccc(NC(=O)CN2CCOCC2)c(F)c1  5.76%
24. CC(C)=CCN1C[C@@H](C(=O)O)C[C@H](C(=O)Nc2ccc(C)nc2)C1  5.67%
25. CC(C)NC(=O)N1CC[C@@H](N(C)C)[C@@H]1Cc1ccncc1  5.53%
26. CCS(=O)(=O)N1CC[C@H](OC)[C@@H]1Cc1ccncc1  5.43%
27. Cc1ncc(CN(C)C(=O)Nc2cccc(N3CCOC3=O)c2)s1  5.31%
28. O=C(c1ccccn1)N1CCN(c2cnnc(N3CCCC3)c2)CC1  4.74%
29. CC(C)CO[C@@H]1CC[C@H]2[C@H]1OCCN2S(=O)(=O)C1CC1  4.04%
30. COc1nc2cc(C)ccc2cc1CN(C)Cc1n[nH]c2c1CCCC2  4.03%
31. O=C(Nc1ccccc1)c1cc2n(n1)CCCN(C(=O)c1ccc[nH]1)C2  3.99%
32. O=C(O)[C@@H]1CN(Cc2c[nH]c(CC3CCCC3)n2)C[C@H]1c1ccccn1  3.86%
33. Cc1cc(C)n(C2CN(CCc3ccccn3)C2)n1  3.65%
34. COc1cccc(CN2C[C@@H]3COC[C@]3(COCc3ccncc3)C2)c1  3.52%
35. CN1CCCC1CCNC(=O)c1ccccc1-n1cc(CN)cn1 (stereo not drawn)  3.44%
36. Cc1cc(CN(C)C(=O)C2CC(=O)N(Cc3cccnc3)C2)on1 (stereo not drawn)  2.95%
37. CC(C)CS(=O)(=O)Nc1ccc([C@H]2OCC(=O)N[C@@H]2CO)cc1  2.79%
38. CCNC(=O)Cc1c(C)nc2c(c1C)c(=O)[nH]n2C  2.62%
39. Cc1n[nH]c(C)c1-c1cc(-c2cc[nH]c2)nc(N)c1C#N  2.41%
40. CC(C)NC(=O)[C@H]1C[C@@H]2[C@@H](C1)OCCN2Cc1cccnc1  2.39%
41. CCc1cc(CN(Cc2cccnc2)C2CN3CCC2CC3)on1 (stereo not drawn)  2.09%
42. Cc1nc(C)n(CC2CCCCN2Cc2nc(-c3ccoc3)no2)n1 (stereo not drawn)  1.98%
43. COCC(O)CN1CCC(=O)N(CC=C(C)C)Cc2ccccc21 (stereo not drawn)  1.87%
44. O=C(NCCCc1ccc(O)cc1)C1(O)Cc2ccccc2C1  1.6%
45. O=C(NC1CC1)C1=CC2(CCN(CCO)CC2)c2ccccc21  1.41%
46. Cc1nccc([C@@H]2C[C@H]3CN(S(=O)(=O)c4ccccc4)C[C@H]3O2)n1  1.32%
47. CCOCCCNC(=O)C1(C)CCC(=O)N1c1cc(OC)ccc1OC (stereo not drawn)  0.957%
48. c1cnc(N2CCC3(CCN(CC4CCCC4)CC3)C2)nc1  0.845%
49. Cc1cccnc1CN1CCN(C(=O)c2cnn(C(C)C)c2)CC1  0.616%
50. Cc1csc(C(Cc2ccsc2)NC(=O)CN(C)Cc2ccccn2)n1 (stereo not drawn)  0.258%
51. COc1cccc(NC(=O)NCC(C)(O)CCSC)c1OC (stereo not drawn)  0.253%
52. Cc1ccc(CN(C)C(=O)CN2CC(n3cccn3)C2)o1  -0.0582%
53. CC[C@H]1CN2CC[C@H]1C[C@@H]2CNC(=O)Nc1cccc(C#N)c1  -0.201%
54. FC1(F)CCNCC12CCN(c1ccccn1)C2 (stereo not drawn)  -0.31%
55. CCCc1cc(C(=O)N2Cc3cnc(C(C)(C)C)nc3C2)ccn1  -0.807%
56. Cc1nn(-c2ccccc2)nc1C(=O)N1CCCC1c1cnn(C)c1 (stereo not drawn)  -0.857%
57. CCc1cc(=O)n(CCNC(=O)Nc2ccc(OC(F)(F)F)cc2)cn1  -0.898%
58. CN(C)CCN1CCCC12CCCN(C(=O)c1cccnc1)C2 (stereo not drawn)  -0.95%
59. Cc1ccc2snc(C(=O)N3CCN(C(=O)NCCC(C)C)CC3)c2c1  -0.964%
60. CCC(C(=O)NCc1ccncc1)N(c1ccccc1)S(C)(=O)=O (stereo not drawn)  -1.17%
61. CS(=O)(=O)CCSCc1cc(F)cc2cccnc12  -1.46%
62. CCn1ncnc1CN1CCC(CNC(=O)c2cccc(C)c2)C1 (stereo not drawn)  -2.59%
63. O=c1cc(CNCc2ccc3c(c2)OCO3)nc2ccc(Br)cn12  -2.62%
64. Cn1ccnc1CN1C[C@@H](CN2CCCCCC2)[C@@H](CO)C1  -2.63%
65. COCCN(Cc1ccco1)c1ncc(C#N)cc1Cl  -2.66%
66. CN(C)C[C@@H]1CN(C(=O)CCC2CCCC2)C[C@@H]1CO  -2.94%
67. Cc1ccccc1OCC(=O)N1CCOC2(CNCCOC2)C1 (stereo not drawn)  -2.96%
68. CN1CCC(CNC(=O)CCSc2ccc3c(c2)OCCO3)C1 (stereo not drawn)  -3.13%
69. CC(O)CN1CCC(=O)N(Cc2ccccc2)Cc2ccccc21 (stereo not drawn)  -3.37%
70. OCCN1CCN(CCOCC(F)(F)F)CC1  -4.47%
71. Cc1csc(CNc2cccc(OCCN3CCCC3)c2)n1  -4.49%
72. CCC(NC(=O)CNCC(F)(F)F)c1cc(F)ccc1F (stereo not drawn)  -4.56%
73. Cn1nc(C2CCN(C(=O)Cc3ccsc3)CC2)c2cccnc21  -4.9%
74. Cc1noc(C)c1CN1CC[C@H]2C[C@@H](c3nccs3)O[C@@H]2C1  -5.33%
75. O=c1c(NCCNCCO)c(N2CCN(Cc3ccccc3)CC2)c1=O  -5.9%
76. COc1cccc(CNC(=O)C(c2cccc(F)c2)N2CCOCC2)c1 (stereo not drawn)  -6.24%
77. Cc1cccc(C(=O)N2CC(=O)N(c3ccccc3Cl)CC2C)n1 (stereo not drawn)  -7.25%
78. Cc1ccc(NC2CCN(C(=O)Cc3c(C)noc3C)CC2)nn1  -8.13%
79. COC(=O)CN1N=C(C(=O)N2CCCC2)S(=O)(=O)c2ccccc21  -8.25%
80. COC(=O)COn1c(SCC(=O)OC)nc2ccccc2c1=O  -8.38%
81. O=C(c1cccc2c1OCO2)N1CCCC(n2cccn2)C1 (stereo not drawn)  -8.72%
82. Cn1cnc2cc(C(=O)NS(=O)(=O)c3ccc(F)cc3)ccc21  -8.95%
83. O=C(c1ccc(O)c(Cl)c1)N(Cc1ccncc1)C1CC1  -8.99%
84. CC(CC(=O)c1ccccc1)NC(=O)c1ccon1 (stereo not drawn)  -10.7%
85. COc1ccc(C(=O)CCC(=O)NCc2ncc(C)s2)cc1F  -11.8%
86. Cc1cccnc1CNCC1(O)CCCN(Cc2ccc(F)cc2)C1=O (stereo not drawn)  -12.3%
87. CN(Cc1ccccc1)c1cnn(CC2COCCO2)c(=O)c1 (stereo not drawn)  -12.4%
88. O=C(NC1CC1)c1cc(NC(=O)N2CCCC(O)C2)ccc1Cl (stereo not drawn)  -15.5%
89. O=C(O)c1cccc(CN2CCC(c3ccnc4ccnn34)CC2)c1  -16.2%
90. CC(=O)N1CCC(Cc2cncc(-c3c(C)n[nH]c3C)n2)C1 (stereo not drawn)  -19.4%
91. O=C(Cc1ccsc1)N1CCCC(c2cc(C(F)F)n3ncnc3n2)C1 (stereo not drawn)  -20.7%
92. O=C(Cn1cc(Cl)cn1)N1CCCC(c2ccn[nH]2)C1 (stereo not drawn)  -22.5%
93. CNc1cc(C2CCCN(S(=O)(=O)c3cn[nH]c3)C2)ccn1 (stereo not drawn)  -24%
94. CC(C)n1ccnc1CN1CCCC1c1cccc(-n2ccnc2)n1 (stereo not drawn)  -25.1%
95. COCCN1CCN(Cc2ccc(F)c(C)c2)[C@H]2CS(=O)(=O)C[C@H]21  -25.5%
96. COc1cccc(S(=O)(=O)N2C[C@H](OC)[C@]3(CCCO3)C2)c1  -25.7%
97. CCN1CCCC(O)(c2nc(C)c(CCOc3ccccc3Cl)s2)CC1 (stereo not drawn)  -26.2%
98. COc1ccc(C2Nc3cc(Cl)ccc3C3=NCCN32)cc1O (stereo not drawn)  -31.1%
99. Cc1ccc(CN2CCC(O)(Cn3ccc4ncccc43)CC2)o1  -31.2%
100. Cc1cc(CN(C)C(=O)CNS(=O)(=O)c2cccs2)no1  -33.4%
101. c1ccc(COC2C[C@@H]3CN(Cc4cncnc4)C[C@@H]3C2)cc1 (stereo partly drawn)  -40%
102. CC(C)CNC(=O)C[S+]([O-])Cc1csc(C2CCCCC2)n1 (stereo not drawn)  -48.5%
103. CC(C)[C@H](Nc1nc(C2CCCC2)nc2c1cnn2C)C(N)=O  -51.5%
104. COc1ccc(CCC(=O)NCc2cc(C)on2)cc1  -56.4%
105. O=C(c1ccccc1)N1CCO[C@@H]2CNC[C@@H]21  -100%
106. CCc1cnc(N2C[C@@H]3C[C@H](C(=O)N4CCOCC4)[C@H](C2)O3)nc1  -104%
107. CCOCC1CN(S(=O)(=O)C2CC2)Cc2nn(C)cc21 (stereo not drawn)  -112%
108. O=C(c1ccccc1)N1CCOC2CNCC[C@H]21 (stereo partly drawn)  -114%
